Most compounds without a hit are left out; they make up all but 3% or so of the library.
hiPSC survival = enhancers of human iPSC single-cell survival; hiPSC single-cell survival, ATPlite luminescence; 100% = ROCK inhibitor wells, 0% = DMSO; survival enhancement, % at 20 µM; 0.044% of 360,000 active; AID 602274; in the data active means survival enhancement above about 18%;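 further: cells exposed to compounds for 16 hours before the ATP read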
UBC13 polyUb = human UBC13 polyubiquitination inhibition. P61088. UBC13 polyubiquitin chain formation, TR-FRET. inhibition, % at 20 µM. 0.47% of 330,000 active; in the data active means inhibition above about 45%, passing the limit was not always enough
Granule exo inh = lytic granule exocytosis inhibition. 0.66% of 360,000 active. TALL-104 LAMP-1 surface exposure, flow cytometry; cells stimulated with thapsigargin and PMA. inhibition, % at 10 µM;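 active means inhibition above about 55%, limit read from the data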
MPTP inh = blocks calcium-induced mitochondrial swelling. isolated mouse mitochondria, Ca2+ swelling absorbance, 30 min. inhibition, % at 10 µM. 1.4% of 360,000 active. AID 602449;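 active means inhibition of 50% or more, scaled per plate between neutral and stimulator controls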
Apaf-1 inh = human Apaf-1 inhibition; reconstituted apoptosome caspase-3 activity, DEVD-Rh110 fluorescence; 0.71% of 330,000 active; inhibition, % at 20 µM; active means inhibition of at least 40% at 20 µM
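Material: reconstituted apoptosome with Apaf-1, cytochrome c, caspase-9, procaspase-3, dATP / Buffer or medium: pH 7.5 Hepes buffer with CHAPS, BSA, DTT / Also added: cytochrome c with DEVD-Rh110 / Schedule: compound with Apaf-1, dATP, procaspase-3 30 min, then 50 min reaction, room temperature / Technique: rhodamine 110 fluorescence at Ex 480/Em 540 nm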
MIN6 prolif = MIN6 beta-cell proliferation induction; proliferation, % at 10 µM; 0.29% of 330,000 active; MIN6 cells proliferation, ATPlite luminescence, 48 h; cells starved in 0.2% serum; 100% = growth in 10% serum;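 active means compounds whose signal lies at least 3.5 SD above the mean of all wells on their plate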
Rh123 counter = mitochondrial membrane potential, counter-screen. shares compounds with MPTP inh. isolated mitochondria, Rhodamine 123 fluorescence. inhibition, % at 10 µM. 78% of 5,000 active. AID 624504; in the data active means inhibition above about 22%
MPTP abs DR = dose response confirmation of mitochondrial permeability transition pore inhibitors; shares compounds with MPTP inh; isolated mitochondria swelling, absorbance; IC50, µM; 58% of 780 active; AID 651561; in the data active means IC50 below about 20 µM
MPTP counter DR = active in counter-screen for permeability transition pore inhibitors; shares compounds with MPTP inh; isolated mitochondria counterscreen, fluorescence read-out; IC50, µM; 49% of 780 active; in the data active means IC50 below about 80 µM
Each line names hits and unclear results; the compound was inactive in the other large screens (follow-up assays come after a bar, where shown); ! = repeats disagree.

CCc1nc2ccc(Br)cc2c(=O)n1-c1ccccc1C(F)(F)F	none
CC1=C(N2CC2)C(=O)C(CO)=C(N2CC2)C1=O	none (no result: UBC13 polyUb, Apaf-1 inh, MIN6 prolif)
S=C(c1ccc(Cl)cc1)N1CCOCC1	none
O=C(c1cc(C(=O)NCc2ccccc2)c(=O)n(Cc2ccccc2)c1)c1cc(Br)ccc1O	MPTP inh 84 | Rh123 counter 72
O=C1NCN(c2ccccc2)C12CCN(C(c1cc3ccccc3o1)c1nnnn1C1CCCCC1)CC2 (stereo not drawn)	none (no result: UBC13 polyUb, Apaf-1 inh, MIN6 prolif)
O=c1c([N+](=O)[O-])cn(O)cc1[N+](=O)[O-]	none (no result: UBC13 polyUb, Apaf-1 inh, MIN6 prolif)
O=Cc1cn(Cc2ccccc2F)c2ccccc12	none
OCC1CO1 (stereo not drawn)	none
CCOC(=O)C(O)(c1ccc(NC(=S)NC(=O)c2ccc(Cl)cc2Cl)c(C)c1)C(F)(F)F (stereo not drawn)	MPTP inh 87 | Rh123 counter 90
Cc1ccc2c(c1)C1CN(C)CCC1N2C(=O)Nc1cccc(Cl)c1 (stereo not drawn)	MPTP inh 94 | Rh123 counter 91
CCCCCCCCCCCCCCCC[n+]1ccccc1	MPTP inh 53! (no result: UBC13 polyUb, Apaf-1 inh, MIN6 prolif) | Rh123 counter 107
O=S(=O)(c1cc(Cl)cc(Cl)c1)N1Cc2cc(-c3ccccc3)ccc2-n2nncc2C1	none (no result: UBC13 polyUb, Apaf-1 inh, MIN6 prolif)
O=C1NC(=S)NC(=O)C1=Cc1ccc2c(c1)CCN2CCCCl	MPTP inh 60 | Rh123 counter inactive
CCC(=NCCc1c[nH]c2ccccc12)c1c(O)n(C)c(=O)n(C)c1=O	MPTP inh 70 | Rh123 counter 59
Cc1cc2c(cc1C)NP(=S)(c1ccccc1)N2	none (no result: UBC13 polyUb, Apaf-1 inh, MIN6 prolif)
CCC(=O)c1ccc(OC(=O)N(C)c2ccccc2)cc1	none
CCCCC1(CCCC)C(=O)NC(=Nc2cccc(C)c2)NC1=O	MPTP inh 92 | Rh123 counter 93
CCN1/C(=C\C=C\C2=[N+](CC)c3ccccc3C2(C)C)C(C)(C)c2ccccc21	Granule exo inh 85, MPTP inh active, Apaf-1 inh 56 | Rh123 counter 84
CCOc1cc2c(cc1OCC)-n1cccc1C(c1cccc(OCC)c1O)NC2 (stereo not drawn)	none
CCC(=Nc1cccc(C(F)(F)F)c1)c1c(O)n(C)c(=O)n(C)c1=O	MPTP inh 80 | Rh123 counter inactive | MPTP abs DR 9 | MPTP counter DR 14
COc1ccc(N2C(=O)NC(=O)/C(=C\c3ccc([N+](=O)[O-])s3)C2=O)cc1	MPTP inh 56 | Rh123 counter inactive
O=C(O)COc1ccc(Cl)cc1Cl	none
C[C@@H]1CN([C@@H](C)CO)C(=O)CCCn2nncc2CO[C@H]1CN(C)C(=O)Oc1ccc2ccccc2c1	none (no result: UBC13 polyUb, Apaf-1 inh, MIN6 prolif)
N#CC(C#N)=NNc1ccc(-n2ccc(C(F)(F)F)n2)cc1	MPTP inh 78 | Rh123 counter 82
CCC(=C(c1ccc(O)cc1)c1ccc(OCCN(C)C)cc1)c1ccccc1	none (no result: UBC13 polyUb, Apaf-1 inh, MIN6 prolif) | MPTP abs DR inactive | MPTP counter DR inactive
Oc1cc(Cl)ccc1Oc1ccc(Cl)cc1Cl	MPTP inh 92 | Rh123 counter 99
c1cc2c(cc1NC1=NCCO1)CCCC2	none (no result: UBC13 polyUb, Apaf-1 inh, MIN6 prolif)
ClC(Cl)=C(c1ccc(Cl)cc1)c1ccc(Cl)cc1	MPTP inh 77 | Rh123 counter inactive | MPTP abs DR inactive | MPTP counter DR 78
CCOC(=O)c1c(-n2c(C)cc(/C=C3/C(=O)NC(=O)N(CC)C3=O)c2C)sc2c1CCCC2	none
COCCCNP1(=O)OCC(C)([N+](=O)[O-])CO1 (stereo not drawn)	none (no result: UBC13 polyUb, Apaf-1 inh, MIN6 prolif)
CCN1C(=O)/C(=C/c2ccc(N(CC)CC)cc2OC)C(=O)NC1=S	MPTP inh 66 | Rh123 counter inactive
CCN1C(=O)NC(=O)/C(=C/c2cc(C)n(-c3sc(C)c(C)c3C#N)c2C)C1=O	MPTP inh 57 | Rh123 counter 35
Cc1cc(O)c2c(c1)C(=O)C13C(=C2O)C(=O)[C@H]2[C@@H](O)[C@@H]1[C@H]1[C@H](O)[C@@H]3C(=O)C3=C(O)c4c(O)cc(C)cc4C(=O)C312 (stereo partly drawn)	MPTP inh 87 | Rh123 counter inactive
COCCNCCOc1ccc(C(C)(C)c2ccccc2)cc1	MPTP inh 78 | Rh123 counter inactive | MPTP abs DR 7.7 | MPTP counter DR inactive
Oc1c(Cl)c(Cl)c(Cl)c(Cl)c1Cl	MPTP inh 73 | Rh123 counter 88
CN1C(=O)NC(=O)C2(CCCC2)C1=O	none (no result: UBC13 polyUb, Apaf-1 inh, MIN6 prolif)
COC1=CC2C3Cc4ccc(OC)c(O)c4C2(CCN3C)CC1=O (stereo not drawn)	none (no result: UBC13 polyUb, Apaf-1 inh, MIN6 prolif)
CN1CCC(O)(c2ccccc2)C(C(=O)c2ccccc2)C1 (stereo not drawn)	MPTP inh 55 | Rh123 counter inactive | MPTP abs DR inactive | MPTP counter DR inactive
CC1CCC(NC(=O)CNC(=S)N2CC3CC(C2)c2cccc(=O)n2C3)CC1 (stereo not drawn)	none
COC(=O)C1C2c3ccccc3C(c3ccccc32)C1(C)C(=O)OC (stereo not drawn)	none (no result: UBC13 polyUb, Apaf-1 inh, MIN6 prolif)
CC(=O)c1cn(Cc2ccccc2F)c2ccccc12	MPTP inh 73 | Rh123 counter 70
COC(=O)C(O)(c1ccc(NC(=S)NC(=O)c2ccc(Cl)cc2Cl)c(C)c1)C(F)(F)F (stereo not drawn)	MPTP inh 86 | Rh123 counter 86
CCC(=NCCOc1ccc(Cl)cc1)c1c(O)n(C)c(=O)n(C)c1=O	MPTP inh 96 | Rh123 counter 90
CN1CCN(Cc2cc3c(cc2[N+](=O)[O-])OCO3)CC1	none
CCN(CC)S(=O)(=O)c1ccc(NN=C(C#N)C#N)cc1	MPTP inh 103 | Rh123 counter 80
O=C(c1ccc(Cl)cc1)C1CCCN(Cc2cccc3ncccc23)C1 (stereo not drawn)	MPTP inh 97 | Rh123 counter 72
Cc1ccccc1N1C(=O)NC(=O)/C(=C\c2ccc3c(c2)CCCN3Cc2ccccc2)C1=O	none
C=CCn1c(O)c(C(CC)=Nc2ccc(N(CC)CC)cc2)c(=O)[nH]c1=O	MPTP inh 75 | Rh123 counter 29
Cc1cc(C)n(-c2ccc(NN=C(C#N)C#N)cc2)n1	MPTP inh 84 | Rh123 counter 90
COC(=O)C1=C(c2cccc(C#N)c2)C[C@@H]2CC[C@H]1N2C(=O)NC1CC1	none
CC(=O)c1cn(Cc2ccccc2C#N)c2ccccc12	MPTP inh 77 | Rh123 counter 90
CCCc1nc2ccc(Br)cc2c(=O)n1-c1ccc([N+](=O)[O-])c(C(F)(F)F)c1	MPTP inh 94 | Rh123 counter 79

Screening data deposited in PubChem by several laboratories.
